Where two headings read alike, the source gives them in different places.
Experiments:
SpyCas9 [1] = molecular target: T1, SpyCas9 (Streptococcus pyogenes serotype M1, UniProt Q99ZW2); assay: biochemical; details: for IC50: Spy Cas9; for activity on Cas9 (structure–activity relationship of pamoic acid): SpyCas9, standard assay conditions
SpyCas9 [2] = assay: biochemical; parameters: species or system Streptococcus pyogenes
SpyCas9 [3] = molecular target: T1, SpyCas9; type: cell-based
How it was run: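 HEK293FT cells, ~2 × 10^5 per well, were seeded 1 day before transfection (Lipofectamine 3000) with 1 μg PX459-SpyCas9-sgCOSMC, -sgEMX1 or -sgControl. Test compound was added 0 or 6 h post-transfection, and cells were kept 24 h at 37 °C, then selected with 2.5 μg/ml puromycin for 36–48 h. Target loci were PCR-amplified, Sanger-sequenced and scored by TIDE.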

BE4 base editor = BE4 base editor (Streptococcus pyogenes, UniProt Q99ZW2, D10A); assay: BE4-mediated base editing of EMX1 in HEK293FT cells, EditR analysis; type: cell-based
LbaCas12a = LbaCas12a activity assay; type: biochemical, Lachnospiraceae bacterium; details: complete inhibition refers to 50 μM or above
E. coli MG1655 = assay: Toxicity to bacteria in the two-plasmid-based bacterial survival assay; type: cell-based; details: for toxicity to E. coli: MG1655, bacterial survival assay
How it was run: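 MG1655 pCas-competent cells were electroporated with pT-sgControl. Test compound was added to 700 μl LB immediately afterwards and incubated 1.5 h at 32 °C, then plated on LB agar with kanamycin and spectinomycin (100 μg/ml each). Colonies were counted after overnight incubation; biological replicates n = 3.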

SauCas9 [4] = molecular target: T2, SauCas9 (Staphylococcus aureus, UniProt J7RUA5); assay: SauCas9-mediated genome editing of COSMC in HEK293FT cells, TIDE analysis; type: cell-based
T2 sequence (J7RUA5 1-1053): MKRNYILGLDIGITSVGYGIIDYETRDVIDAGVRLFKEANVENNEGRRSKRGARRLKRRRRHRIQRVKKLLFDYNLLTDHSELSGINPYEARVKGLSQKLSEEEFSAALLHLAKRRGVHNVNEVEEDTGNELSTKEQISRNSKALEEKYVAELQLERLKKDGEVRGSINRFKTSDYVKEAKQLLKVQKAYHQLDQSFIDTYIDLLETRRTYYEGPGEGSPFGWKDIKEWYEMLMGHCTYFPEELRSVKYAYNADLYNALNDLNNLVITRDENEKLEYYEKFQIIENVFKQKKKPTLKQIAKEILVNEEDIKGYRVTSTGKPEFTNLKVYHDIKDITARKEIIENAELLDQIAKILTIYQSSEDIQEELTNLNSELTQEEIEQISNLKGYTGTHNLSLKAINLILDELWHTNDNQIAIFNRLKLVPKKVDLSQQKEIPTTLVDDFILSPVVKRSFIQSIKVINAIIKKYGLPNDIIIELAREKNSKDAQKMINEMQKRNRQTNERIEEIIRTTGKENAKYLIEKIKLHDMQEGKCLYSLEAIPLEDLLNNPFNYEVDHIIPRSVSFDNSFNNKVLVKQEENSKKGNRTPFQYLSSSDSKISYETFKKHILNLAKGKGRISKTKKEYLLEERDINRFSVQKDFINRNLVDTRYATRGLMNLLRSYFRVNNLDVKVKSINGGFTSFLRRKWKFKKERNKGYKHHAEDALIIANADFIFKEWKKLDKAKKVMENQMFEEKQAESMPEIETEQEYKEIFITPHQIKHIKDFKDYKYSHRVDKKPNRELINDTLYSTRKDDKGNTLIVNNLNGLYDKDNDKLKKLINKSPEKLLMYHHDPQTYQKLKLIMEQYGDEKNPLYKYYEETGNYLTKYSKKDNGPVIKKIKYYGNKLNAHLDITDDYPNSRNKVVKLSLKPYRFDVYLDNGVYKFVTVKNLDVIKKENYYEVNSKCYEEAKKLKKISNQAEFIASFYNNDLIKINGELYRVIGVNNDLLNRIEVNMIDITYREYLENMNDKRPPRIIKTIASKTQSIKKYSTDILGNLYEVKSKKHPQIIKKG
How it was run: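 HEK293FT wt cells were co-transfected (Lipofectamine 3000) with 1 μg miniCMV-SaCas9 and 1 μg pGL3 carrying sgCOSMC-Sau or sgControl. Test compound was added right after transfection for 24 h, followed by 2.5 μg/ml puromycin selection. The COSMC locus was PCR-amplified (40 cycles), Sanger-sequenced, and editing efficiency was obtained by TIDE analysis.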

FnoCas12a = FnoCas12a (Francisella tularensis subsp. novicida, UniProt A0Q7Q2); type: biochemical
SpyCas9 [5] = molecular target: T1, SpyCas9; assay: GFP-disruption assay in HEK293FT cells; type: cell-based
SpyCas9 [6] = molecular target: T1, SpyCas9; type: cell-based; remark: listed apart in the source
How it was run: (§1)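 MG1655 competent cells carrying pCas (SpyCas9 or SauCas9) were electroporated with 300 ng pTarget-sgSSEA (867 bp) or its Sau version, which carries an 867-bp homologous recombination repair template. Test compound was added to 700 μl LB right after electroporation, held 1.5 h at 32 °C, then plated on LB agar with 100 μg/ml kanamycin and 100 μg/ml spectinomycin. The SSEA site was genotyped by PCR.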

SpyCas9 [7] = molecular target: T1, SpyCas9; assay: Two-plasmid-based bacterial survival assay; type: cell-based; details: IC50, bacteria-based assay, Spy Cas9; bacterial survival assay using pCas and pTarget-sgSSEA plasmids, E. coli MG1655
How it was run: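 E. coli MG1655 competent cells carrying pCas (SpyCas9) electroporated with pTarget-sgSSEA, or the pT-sgControl plasmid as reference. Test compound added to the electroporated bacteria for 1.5 h at 32 °C, then plated on LB with kanamycin and spectinomycin and incubated overnight. Colonies counted and expressed as a percentage of the compound-treated sgControl strain at the same concentration (100%).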

SauCas9 [8] = molecular target: T2, SauCas9; type: cell-based
How it was run: as §1

SauCas9 [9] = molecular target: T2, SauCas9; assay: In vitro purified enzyme activity assay for SauCas9; type: biochemical; details: IC50, in vitro purified enzyme assay, Sau Cas9
[10] = tested on: SpyCas9-mediated genome editing of PCSK9; assay: SpyCas9-mediated anti-PCSK9 mouse model by hydrodynamic injection; type: in vivo, BALB/c mice; details: for plasma total cholesterol restored to the level of the control: 3rd blood collection
How it was run: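 On days 1, 4 and 7, 90 μg PX459-SpyCas9-sgPCSK9 or -sgControl in 2 ml saline was injected hydrodynamically into the tail vein over 5–8 s. Orbital blood (~100 μl) was taken days 2, 5 and 8, and heparin plasma (20 μl) was assayed by PCSK9 ELISA.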

SpyCas9 [11] = molecular target: T1, SpyCas9; assay: Surface plasmon resonance assay; type: binding
How it was run: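 His-tagged SpyCas9, Ni–NTA purified and imidazole-eluted, amine-coupled to a CM5 chip at 100 μg/ml. Test compounds were diluted in 1× PBST to a series of concentrations and injected at 30 μl/min, with 120 s association and 120 s dissociation. Equilibrium KD was fitted from the response curves.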

[12] = in humans; cited from earlier work
[13] = IC50, in vitro purified enzyme assay, linear substrates (87 bp oligonucleotide or 2.5 kb linear DNA)
[14] = IC50, in vitro purified enzyme assay, supercoil (circular) plasmid substrate pcDNA3.1/CT-GFP
[15] = linear substrates (87 bp oligonucleotide)
[16] = supercoil (circular) plasmid substrate

In the case of `CC1(C)[C@@H](OC(=O)CCC(=O)O)CC[C@]2(C)[C@H]3C(=O)C=C4[C@@H]5C[C@@](C)(C(=O)O)CC[C@]5(C)CC[C@@]4(C)[C@]3(C)CC[C@@H]12` [Carbenoxolone], the IC50 (SpyCas9 [1]; [13]) is reported as 5 to 10 µM, the IC50 (SpyCas9 [1]; [14]) is reported as roughly 100 µM and the “effect of mutation of catalytic residues D10 or H840 on the IC50” value (SpyCas9 [2]) is reported as “did not affect”. For the same compound, the IC50 (SpyCas9 [3]) was 20 to 50 µM, the IC50 (BE4 base editor) was 20 to 50 µM and the “effect on the activity of LbaCas12a” value (LbaCas12a) was “inactive to or weakly inhibited”. The “toxicity to E. coli” value (E. coli MG1655) was “did not appear to be much toxic”, the IC50 (SauCas9 [4]) was 20 to 50 µM and the “effect on the activity of FnoCas12a” value (FnoCas12a) was “inactive to or weakly inhibited”. For the same compound, the IC50 (SpyCas9 [5]) was 10 to 20 µM, the IC50 (SpyCas9 [6]) was 50 to 100 µM and the IC50 (SpyCas9 [7]) was roughly 200 µM. The IC50 (SauCas9 [8]) was 100 to 200 µM, the IC50 (SauCas9 [9]; [15]) was 25 to 50 µM and the IC50 (SauCas9 [9]; [16]) was 100 to 200 µM. For the same compound, the “effect on the basal level of PCSK9 in vehicle-treated (sgControl) mice” value ([10]; 160 mg/kg) was “did not interfere”, the “plasma total cholesterol restored to the level of the control” value (“plasma total cholesterol restored” for short) ([10]; 160 mg/kg) was “largely restored” and the “preventive effect on loss of plasma PCSK9” value ([10]; high doses of 80 or 160 mg/kg, 2nd or 3rd treatment cycle) was “strong preventive effects”.
With `Nc1ccc(O)c(C(=O)O)c1` [5-aminosalicylic acid] the “activity on Cas9 (structure–activity relationship of pamoic acid)” value (from here on “activity on Cas9”) (SpyCas9 [1]) was “inactive”.
For `O=C(O)c1ccccc1O` [Salicylic acid, salicylic acid], the “activity on Cas9” value (SpyCas9 [1]) was “inactive”.
In the case of `COc1cccc2c1C(=O)c1c(O)c3c(c(O)c1C2=O)C[C@@](O)(C(=O)CO)C[C@@H]3O[C@H]1C[C@H](N)[C@@H](O)[C@H](C)O1` [Epirubicin], the IC50 (SpyCas9 [1]; [13]) is reported as 2 to 5 µM, the IC50 (SpyCas9 [1]; [14]) is reported as 2 to 5 µM and the “effect on the activity of LbaCas12a” value (LbaCas12a) is reported as “completely inhibit”. The “toxicity to electroporated bacteria” value (E. coli MG1655; at a concentration of 50 μM) was “significant toxicity”, the “effect on the activity of FnoCas12a” value (FnoCas12a) was “completely inhibit” and the Kd (SpyCas9 [11]) was greater than 1 mM. It also gave an IC50 (SpyCas9 [6]) of 6.25 to 12.5 µM, an IC50 (SpyCas9 [7]) of 3.13 to 6.25 µM and an IC50 (SauCas9 [8]) of roughly 6.25 µM. For the same compound, the IC50 (SauCas9 [9]; [15]) was 6.25 to 12.5 µM, the IC50 (SauCas9 [9]; [16]) was 3.13 to 6.25 µM and the “site of metabolism / elimination” value [12] was “mainly metabolized in human liver”.
For `O=C(O)c1cc(/N=N/c2ccc(O)c(C(=O)O)c2)ccc1O` [Olsalazine, olsalazine], the “activity on Cas9” value (SpyCas9 [1]) was “inactive”.
`CN1CCCN=C1/C=C/c1cccc(O)c1` [Oxantel pamoate] gave an IC50 (SpyCas9 [1]; read-out: IC50, in vitro purified enzyme assay, supercoil (circular) plasmid substrate pcDNA3.1/CT-GFP) greater than 200 µM.
For `O=C(O)c1cc2ccccc2c(Cc2c(O)c(C(=O)O)cc3ccccc23)c1O` [Pamoic acid], the IC50 (SpyCas9 [1]; [13]) was 10 to 20 µM, the IC50 (SpyCas9 [1]; [14]) was 400 to 600 µM and the “effect of mutation of catalytic residues D10 or H840 on the IC50” value (SpyCas9 [2]) was “did not affect”. The IC50 (SpyCas9 [3]) was 20 to 50 µM, the IC50 (BE4 base editor) was roughly 50 µM and the “effect on the activity of LbaCas12a” value (LbaCas12a) was “inactive to or weakly inhibited”. The “toxicity to E. coli” value (E. coli MG1655) was “did not appear to be much toxic”, the IC50 (SauCas9 [4]) was 20 to 50 µM and the “effect on the activity of FnoCas12a” value (FnoCas12a) was “inactive to or weakly inhibited”. It also gave an IC50 (SpyCas9 [5]) of 20 to 50 µM, an IC50 (SpyCas9 [6]) of roughly 400 µM and an IC50 (SpyCas9 [7]) of 200 to 400 µM. The IC50 (SauCas9 [8]) was 250 to 500 µM, the IC50 (SauCas9 [9]; [15]) was 25 to 50 µM and the IC50 (SauCas9 [9]; [16]) was 500 to 1000 µM. The “plasma total cholesterol restored” value ([10]; 80 mg/kg) was “largely restored”, the “effect on the basal level of PCSK9 in vehicle-treated (sgControl) mice” value ([10]; 160 mg/kg) was “did not interfere” and the “plasma total cholesterol restored” value ([10]; 160 mg/kg) was “largely restored”. For the same compound, the “restoration of plasma PCSK9 level” value ([10]; 80 or 160 mg/kg intraperitoneal, 1st, 2nd, or 3rd treatment cycle) was “completely restore”, the “dose from which a dose-dependent preventative effect on plasma PCSK9 starts” value ([10]; intraperitoneal) was no less than 20 mg/kg and the “effect on PCSK9 allele modifications in liver (NGS)” value ([10]; medium dose of 40 mg/kg) was “largely reduced but not totally prevented”. The “site of metabolism / elimination” value [12] was “mainly metabolized in human liver”.
Compound `OCCOCCN1CCN(C(c2ccccc2)c2ccc(Cl)cc2)CC1` (stereo not shown) [Hydroxyzine pamoate] has an IC50 (SpyCas9 [1]; [13]) of 20 to 50 µM and an IC50 (SpyCas9 [1]; [14]) greater than 200 µM.

Reference: publication PMC11951523 (Genome Biology, 2025)
